# The list is not random: actives were taken first. Their share in the collection is about 1.8%.
# LMPTP block: LMPTP (human) inhibition. recombinant LMPTP-A, OMFP fluorogenic substrate, fluorescence intensity. P24666. inhibition, % at 20 µM. 360,000 tested, 0.22% active. AID 651560;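 active = compounds that cut the enzyme signal by at least half of the control window in the single-dose screen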;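 also: plate controls were DMSO wells with enzyme plus substrate for no effect and substrate without enzyme for full effect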
# Target sequence (P24666 whole entry, looked up): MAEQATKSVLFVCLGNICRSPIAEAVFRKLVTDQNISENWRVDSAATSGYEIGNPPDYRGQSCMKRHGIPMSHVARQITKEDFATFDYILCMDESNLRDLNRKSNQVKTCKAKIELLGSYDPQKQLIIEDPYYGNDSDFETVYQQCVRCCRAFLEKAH
#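 Test system – LMPTP-A phosphatase enzyme · Quantity – 0.625 nM LMPTP-A final · Reagent – OMFP substrate, 400 µM final · Dosing – one test concentration per compound, 20 µM, with 3% DMSO overall · Timing – 50 min enzyme reaction at room temperature, protected from light · Detection – fluorescence intensity · Controls – substrate-only low control, DMSO enzyme-plus-substrate high control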
# Scp1 inh: Scp-1 (human) phosphatase inhibition; Q9GZU7; Recombinant Scp1, phosphopeptide, malachite green phosphate absorbance; 340,000 tested, 0.88% active; inhibition, % at 20 µM;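 active = inhibition above about 50% at 20 µM, limit read from the data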;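 also: plate controls were DMSO wells with enzyme for no effect and wells lacking enzyme for full effect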
# Target sequence (Q9GZU7 76-261 limits assumed): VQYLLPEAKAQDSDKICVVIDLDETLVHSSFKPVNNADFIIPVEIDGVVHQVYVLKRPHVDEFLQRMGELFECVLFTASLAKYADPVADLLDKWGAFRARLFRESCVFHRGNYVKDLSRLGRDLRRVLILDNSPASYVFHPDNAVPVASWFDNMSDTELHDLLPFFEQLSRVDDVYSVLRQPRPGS
#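 assay system = SCP-1 phosphatase catalytic domain, residues 76-261 | buffer or medium = 50 mM Tris acetate pH 5.5, 0.005% Tween-20, 10 mM MgCl2 | incubation = enzyme reaction 45 min at room temperature, colour 5 min, stabilisation 30 min | signal = Phosphate-binding colour reagent, absorbance read at 630 nm | measure = % inhibition at 20 µM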
# DNMT1 inh: inhibitors of human DNMT1. 360,000 tested, 0.83% active. DNMT1 molecular beacon, Hinp1I cleavage, fluorescence. AID 588458. inhibition (reported as % activation of signal), % at 10 µM. P26358; in the data active = inhibition above about 50%
# SUMO1 PPI mod: SUMO1-SIM interaction modulation; P63165; SUMO1 binding to a labelled peptide, TR-FRET, 1 h; inhibition, % at 20 µM; 360,000 tested, 0.33% active; AID 602429; in the data active = inhibition above about 37%
# Target sequence (P63165 whole entry, looked up): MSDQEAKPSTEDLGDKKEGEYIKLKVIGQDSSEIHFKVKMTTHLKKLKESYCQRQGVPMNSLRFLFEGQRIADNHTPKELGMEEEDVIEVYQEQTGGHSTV
# STEP block: STEP (human) phosphatase inhibition; P54829; recombinant STEP, OMFP fluorogenic substrate, fluorescence; inhibition, % at 20 µM; 360,000 tested, 0.25% active; AID 588621;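 active = inhibition at 20 µM, scaled per plate between control wells, above about 37%, limit read from the data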;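 also: 0% = DMSO with enzyme and substrate and 100% = substrate only without enzyme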
#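 System: isolated STEP enzyme; schedule: 20 min enzyme reaction at room temperature, protected from light; medium: Bis-Tris buffer pH 6.0, 2.5 mM DTT, 0.005% Tween 20; signal: fluorescence, 480/540 nm; dosing: single compound dose of 20 µM, 1% DMSO final; also added: OMFP substrate, 25 µM final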
# * hit, by the source's call; . = no result given; ! = not confirmed by another sample.
SMILES,LMPTP block,Scp1 inh,DNMT1 inh,SUMO1 PPI mod,STEP block
O=C1NN(c2ccccc2)C(=O)/C1=C\c1ccc(-c2cc([N+](=O)[O-])ccc2O)o1,84*,87*,23,-1,46*
COc1cc(CCc2ccccc2)c(C(=O)O)c(O)c1CC=C(C)C,1,-7,-11,4,-4
NC(=O)Cn1nnc(-c2ccc(CN3CCCCC3)cc2)n1,0,-1,3,58*,1
COc1cc(C#N)ccc1OCC(=O)Nc1cccc(S(=O)(=O)N(C)c2ccccc2)c1,0,.,-11,2,3
Oc1cccc(C=Nc2cccc3ccccc23)c1O,25,-7,-9,68*,6
O=C1C(=Cc2ccco2)C(=O)c2ccccc21,1,-4,-2,6,2
O=C(NCc1cccnc1)c1cccc(S(=O)(=O)NCc2ccccc2)c1,-10,-4,-9,-35,-1
COc1cc(NC(=O)c2c(F)cccc2F)c(Cl)cc1Cl,1,-1,-2,6,0
O=C(O)c1ccccc1NS(=O)(=O)c1ccc(NN=Cc2cccc(Cl)c2)c([N+](=O)[O-])c1,83*,-13,35,33,7
CC(C)C[C@@H](CNCC(=O)[C@H](Cc1ccccc1)NC(=O)c1[nH]cnc1C(=O)N[C@H](CN)CC(C)C)NC(=O)c1nc[nH]c1C(=O)N[C@@H](CC(=O)O)C(=O)O,-2,13,4,47*,0
Cc1cccc(-c2nc(NCCCN3CCOCC3)c3ccccc3n2)c1,67*,-9,-16,3,4
CN1CCN(CCCNCc2cn(CCC#N)c3ccccc23)CC1,-5,-5,-18,-108,0
Cc1csc(=O)n1CC(=O)OCC(=O)Nc1cc([N+](=O)[O-])ccc1Cl,0,1,2,-32,-2
C#CCn1cc(Cl)cc(C(=O)Nc2ccccc2)c1=O,0,-8,0,-21,-2
COc1ccc(S(=O)(=O)N2CCOCC2)cc1NC(=O)CN1C(=O)NC2(CCC(C)CC2)C1=O (configuration not stated),0,.,5,-1,-1
COc1cc(/C=N/NC(=O)c2cc(O)cc(O)c2)ccc1OC(=O)c1ccccc1,13,62*,77*,34,67*
CN(CCCC(=O)O)c1ccc(N=Nc2ccc([N+](=O)[O-])cc2)cc1,77*,110*,-3,-19,99*
CN(C1CCCCC1)S(=O)(=O)c1cn(C)c(=O)n(C)c1=O,-1,3,5,3,-1
O=S(=O)(NCCCCNS(=O)(=O)c1ccc(F)cc1)c1ccc(F)cc1,-1,-7,-1,5,3
NC1=NC2(CCN(Cc3ccccc3)CC2)n2c(nc3ccccc32)N1,49*,-7,3,-4,2
COc1ccc(NC(=S)N(CCCN2CCN(C)CC2)Cc2cccs2)cc1,-7,-5,2,-3,-3
Clc1ccc(OCCCCCN2CCOCC2)cc1,-1,-2,1,0,-2
COc1ccc(NC(=O)N(C)C[C@H]2OCCCC[C@H](C)Oc3ccc(NS(=O)(=O)c4cn(C)cn4)cc3C(=O)N([C@H](C)CO)C[C@@H]2C)cc1,-1,.,1,5,-2
O=C(COC(=O)c1cc(Cl)ccc1O)NNC(=O)c1ccccc1F,0,-13,1,10,3
CCc1ccc(/C=C2/SC(=S)N(CCC(=O)Nc3ccc(C(=O)O)cc3)C2=O)cc1,62*,.,11,85*,26
SMILES,LMPTP block,Scp1 inh,DNMT1 inh,SUMO1 PPI mod,STEP block
CCCCN1C=C(C(=O)OC)C(c2ccccc2C(F)(F)F)C(C(=O)OC)=C1,0,-8,2,7,0
CCOc1ccc(N(C(=O)c2snc(C(N)=O)c2N)C(C(=O)NC2CCCC2)c2ccncc2)cc1 (configuration not stated),1,-5,20,-14,-1
CC1(C(=O)NS(=O)(=O)c2ccccc2Cl)CCN1C(=O)C1(c2ccc(Cl)cc2)CCC1 (configuration not stated),0,.,-2,7,-2
CN(Cc1ccccc1)C1=CC(=[N+]2CCCCC2)CC(C)(C)C1,2,104*,2,-2,0
CC(C)(C)C(=O)NC1(C(F)(F)F)NC(=O)N(CCc2ccccc2)C1=O (configuration not stated),-2,-16,0,-8,-2
CC1=Nc2ccc(C)cc2/C1=C/c1c(N)n2oc(C)cc2nc1=O,16,-4,56*!,5,6
O=C(O)c1ccc(N2C(=O)/C(=C/c3ccc(-c4ccc([N+](=O)[O-])cc4)o3)C=C2c2ccccc2)cc1,79*,66*,81*,103*,87*
COc1ccc(OC)c(NC(=O)Nc2ccc3c(c2)OCO3)c1,1,-5,-9,5,0
Cc1ccccc1Nc1nn2c(=O)c3ccccc3nc2s1,1,-20,-5,22,2
CCC(CC)C(=O)N(C)c1c(C)nc2c(OCc3ccc(Cl)cc3Cl)cccn12,2,.,15,4,3
CCc1ccccc1OCC(=O)Nc1ccc(N2CCCC2)cc1C,5,1,53*,-39,0
COc1ccc(-c2csc(NC(=S)NC(=O)c3cccs3)n2)cc1OC,4,-8,-27,44*,2
COc1ccc(OC)c(CNC(=O)CCn2nc(C)c3c(C)n(-c4ccccc4)nc3c2=O)c1,-1,-2,1,3,-4
Nc1c(C(=O)NCc2ccco2)sc2nc3c(cc12)C(=O)CCC3,13,74*,0,6,1
NC(=O)C1CCN(C(=S)c2ccc(-c3ccc(Br)cc3)o2)CC1,-1,-3,-1,-7,95*
Cc1ccccc1C(=O)NNC(=O)c1cccc(Br)c1,-1,-10,0,8,-2
CCOC(=O)C1CN(S(=O)(=O)c2ccc(C)cc2)c2ccccc2O1 (configuration not stated),0,-5,3,4,1
Cc1ccc(C(=O)N/N=C\c2cccc(OC(=O)c3cccc(F)c3)c2)cn1,0,-7,-1,-12,3
O=C(CCn1cnc(-c2ccccc2)c1-c1ccccc1)N/N=C/c1ccc(O)cc1,-1,-6,4,1,-3
O=C(c1cccs1)c1no[n+]([O-])c1C(=O)c1cccs1,0,-9,64*,13,33
C#CCOCCOCCOCCNc1nc(N2CCN(C(=O)CCCCCCCCCCNC(=O)[C@@H](CCSC)n3cc(CCO)nn3)CC2)nc(N2CCN(C(=O)CCCCCCCCCCNC(=O)[C@H](CCCN=C(N)N)n3cc(C[C@@H](C)CC)nn3)CC2)n1,12,43,-106,80*,18

# Screening results deposited in PubChem BioAssay by Sanford-Burnham Center for Chemical Genomics.
